Results from ChEMBL document CHEMBL1142998, “Structure-activity relationship study of tricyclic necroptosis inhibitors” (J Med Chem, 2007).
Calls of active or inactive are those of the source. No cut-off for these calls is given here.

tested on: L929; assay: Inhibition of zVAD.fmk-induced necroptosis in mouse L929 cells assessed as cell viability at 30 uM after 24 hrs; format: functional, cell-based
Procedure, shortened: (§1)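 L929 cells, 100000 cells/mL, challenged with 10 ng/mL human TNF-α or 100 µM zVAD.fmk alongside compound at 30 µM or DMSO, 24 h, 37 °C, 5% CO2; final DMSO 0.5%, duplicates. Viability by luminescent ATP assay, corrected for nonspecific compound toxicity; mean % viability ± SD from two independent experiments.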

| Structure (SMILES) | Activity |
| --- | --- |
| CN1C(=O)N[C@H](Cc2c[nH]c3c(Cl)cccc23)C1=O (racemic) | Active |
| COc1ccc([C@H]2[C@H]3CCc4ccc(OC)cc4C3=NN2C(C)=O)cc1 | inactive |

tested on: L929; assay: Inhibition of TNF alpha-induced necroptosis in mouse L929 cells assessed as cell viability at 30 uM after 24 hrs; format: functional, cell-based; procedure, shortened: as §1

| Structure (SMILES) | Activity |
| --- | --- |
| CN1C(=O)N[C@H](Cc2c[nH]c3c(Cl)cccc23)C1=O (racemic) | Active |
| COc1ccc([C@H]2[C@H]3CCc4ccc(OC)cc4C3=NN2C(C)=O)cc1 | Active |

tested on: Jurkat; assay: Inhibition of TNF alpha-induced necroptosis in FADD-deficient variant human Jurkat T cells assessed as cell viability after 24 hrs; format: functional, cell-based
Procedure, shortened: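 FADD-deficient human Jurkat T cells at 500000 cells/mL exposed to 10 ng/mL human TNF-α plus compound at 11 concentrations (0.029–100 µM), each in duplicate, 24 h, 37 °C, 5% CO2; final DMSO 0.5%. ATP luminescence viability expressed relative to compound alone (TNF/compound signal ratio). EC50 from variable-slope sigmoid nonlinear regression; two independent experiments unless noted.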

| Structure (SMILES) | EC50 [µM] |
| --- | --- |
| COc1ccc([C@H]2[C@H]3CCc4ccc(F)cc4C3=NN2C(C)=O)cc1 | 0.28 |
| COc1ccc2c(c1)C1=NN(C(C)=O)[C@@H](c3ccc(F)cc3)[C@H]1CO2 | 4.8 |
| COc1ccc([C@H]2[C@H]3C[C@H](N(C)C)c4ccc(OC)cc4C3=NN2C(C)=O)cc1 | 5.1 |
| COc1ccc([C@H]2[C@H]3CCc4ccc(OC)cc4C3=NN2C(=N)N)cc1 | > 100 |
| CC(=O)N1N=C2c3cc(O)ccc3CC[C@@H]2[C@@H]1c1ccc(O)cc1 | > 100 |
| COc1ccc2c(c1)C1=NN(C(C)=O)[C@@H](c3ccc([N+](=O)[O-])cc3)[C@H]1CC2 | 1.8 |
| COc1ccc([C@H]2[C@H]3CCc4ccc(OC)cc4C3=NN2C(N)=S)cc1 | 8.8 |
| COc1ccc2c(c1)C1=NN(C(C)=O)[C@@H](c3ccccc3OC)[C@H]1CC2 | > 100 |
| COc1ccc([C@H]2[C@H]3CCc4ccc(OC)cc4C3=NN2C(N)=O)cc1 | 4.3 |
| COc1ccc2c(c1)C1=NN(C(C)=O)[C@@H](c3ccc(SC)cc3)[C@H]1CC2 | 1.1 |
| COc1ccc2c(c1)C1=NN(C(C)=O)[C@@H](c3ccc(O)cc3)[C@H]1CC2 | 5.9 |
| CCN1N=C2c3cc(OC)ccc3CC[C@@H]2[C@@H]1c1ccc(OC)cc1 | > 100 |
| CNC(=S)N1N=C2c3cc(OC)ccc3CC[C@@H]2[C@@H]1c1ccc(OC)cc1 | 7.9 |
| COc1cc2c(cc1OC)C1=NN(C(C)=O)[C@@H](c3ccc(F)cc3)[C@H]1CC2 | > 100 |
| COc1ccc([C@H]2[C@H]3CCc4ccc(OCCN5CCOCC5)cc4C3=NN2C(C)=O)cc1 | > 50 |
| COc1ccc([C@H]2[C@H]3CCc4cccc(OC)c4C3=NN2C(C)=O)cc1 | > 50 |
| CC(=O)N1N=C2c3cc(C)ccc3OC[C@H]2[C@@H]1c1ccc(F)cc1 | > 100 |
| COc1ccc([C@H]2[C@H]3CCc4ccc(OC)cc4C3=NN2C(=O)COC(C)=O)cc1 | 3.1 |
| COc1ccc2c(c1)CC[C@H]1C2=NN(C(C)=O)[C@H]1c1ccc(F)cc1 | > 100 |
| COc1ccc2c(c1)C1=NN(C(C)=O)[C@@H](c3ccc4c(c3)OCO4)[C@H]1CC2 | 2.6 |

| Structure (SMILES) | EC50 [µM] |
| --- | --- |
| COc1ccc([C@H]2[C@H]3CCc4ccccc4C3=NN2C(C)=O)cc1 | 0.84 |
| COc1ccc2c(c1)C1=NN(C(C)=O)[C@@H](c3cccc(F)c3)[C@H]1CC2 | 0.68 |
| CC(=O)N1N=C2c3cc(C)ccc3OC[C@@H]2[C@@H]1c1ccc(F)cc1 | 11.6 |
| COc1ccc([C@H]2[C@H]3C[C@H](N)c4ccc(OC)cc4C3=NN2C(C)=O)cc1 | 1.2 |
| COCC(=O)N1N=C2c3cc(OC)ccc3CC[C@@H]2[C@@H]1c1ccc(OC)cc1 | 0.44 |
| COc1ccc([C@H]2[C@H]3CCc4ccc([N+](=O)[O-])cc4C3=NN2C(C)=O)cc1 | 3.5 |
| COc1ccc([C@H]2[C@H]3CCc4ccc(OCc5ccccc5)cc4C3=NN2C(C)=O)cc1 | 5 |
| COc1ccc2c(c1)C1=NN(C(C)=O)[C@@H](c3ccc4c(c3)OCCO4)[C@H]1CC2 | 2.1 |
| COc1ccc2c(c1)CC[C@@H]1C2=NN(C(C)=O)[C@H]1c1ccc(F)cc1 | > 100 |
| CCC(=O)N1N=C2c3cc(OC)ccc3CC[C@@H]2[C@@H]1c1ccc(OC)cc1 | 0.15 |
| CC(=O)N1N=C2c3ccccc3CC[C@@H]2[C@@H]1c1ccc(F)cc1 | 5.4 |
| COc1ccc([C@H]2[C@H]3CCc4c(OC)cccc4C3=NN2C(C)=O)cc1 | > 100 |
| COc1ccc([C@H]2[C@H]3CCc4ccc(OC)cc4C3=NN2C=O)cc1 | 0.92 |
| COc1ccc2c(c1)C1=NN(C(C)=O)[C@@H](c3ccc(F)cc3)[C@@H]1CC2 | 3.7 |
| COc1ccc([C@H]2[C@@H]3CCc4ccc(F)cc4C3=NN2C(C)=O)cc1 | 2.7 |
| CN1C(=O)N[C@H](Cc2c[nH]c3c(Cl)cccc23)C1=O (racemic) | 0.21 |
| COc1ccc2c(c1)C1=NN(C(C)=O)[C@@H](c3ccc(F)cc3)[C@H]1CC2 | 0.96 |
| COc1ccc([C@H]2[C@@H]3CCc4ccc([N+](=O)[O-])cc4C3=NN2C(C)=O)cc1 | > 100 |
| COc1ccc2c(c1)C1=NN(C(C)=O)[C@@H](c3ccc(OCc4ccccc4)cc3)[C@H]1CC2 | > 100 |
